What was measured:
Assay type in all cases: functional
[1] = tested on: Bacillus subtilis; experiment: Antibacterial activity against Bacillus subtilis subsp. subtilis str. 168 at 0.2 umol/disk after 24 hrs by agar plate diffusion assay
How it was run: (§1)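 Paper disks 5 mm across loaded with 0.2 µmol of each isolated compound, placed on agar plates seeded with the test bacterium (B. subtilis 168, S. aureus ATCC 25923, E. coli ATCC 25922 or E. coli HB 101). Read-out is the diameter of the inhibition zone in mm.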

[2] = tested on: Staphylococcus aureus; experiment: Antibacterial activity against Staphylococcus aureus ATCC 25923 at 0.2 umol/disk after 24 hrs by agar plate diffusion assay; how it was run: as §1
[3] = tested on: Escherichia coli; experiment: Antibacterial activity against Escherichia coli ATCC 25922 at 0.2 umol/disk after 24 hrs by agar plate diffusion assay; how it was run: as §1
[4] = tested on: Escherichia coli; experiment: Antibacterial activity against Escherichia coli HB101 at 0.2 umol/disk after 24 hrs by agar plate diffusion assay; how it was run: as §1

Compound | inhibition zone (IZ) [1] [mm] | inhibition zone (IZ) [2] [mm] | inhibition zone (IZ) [3] [mm] | inhibition zone (IZ) [4] [mm]
Nc1nc([C@@H]2c3[nH]c(N)nc3C[C@H](CNC(=O)c3cc(Br)c[nH]3)[C@H]2CNC(=O)c2cc(Br)c[nH]2)c[nH]1.O=C(O)C(F)(F)F.O=C(O)C(F)(F)F [AGELIFERIN] | 14 | 11 | 8 | 11
Cl.Cl.Nc1ncc([C@H]2[C@H](CNC(=O)c3ccc[nH]3)[C@@H](CNC(=O)c3ccc[nH]3)[C@@H]2c2cnc(N)[nH]2)[nH]1 [DEBROMOSCEPTRIN] | 10 | – | – | –
COC(=O)[C@H]1[C@H](CNC(=O)c2cc(Br)c[nH]2)[C@@H](CNC(=O)c2cc(Br)c[nH]2)[C@@H]1c1c[nH]c(N)n1.O=C(O)C(F)(F)F [NAKAMURIC ACID METHYL ESTER] | 9 | – | – | –
Nc1nc([C@H]2[C@H](CNC(=O)c3cc(Br)c[nH]3)[C@@H](CNC(=O)c3cc(Br)c[nH]3)[C@@H]2C(=O)O)c[nH]1.O=C(O)C(F)(F)F [NAKAMURIC ACID] | 9 | – | – | –
Nc1nc([C@H]2[C@H](CNC(=O)c3cc(Br)c[nH]3)[C@@H](CNC(=O)c3cc(Br)c[nH]3)[C@@H]2c2c[nH]c(N)n2)c[nH]1.O=C(O)C(F)(F)F.O=C(O)C(F)(F)F [SCEPTRIN (TFA SALT)] | 16 | 16 | 9 | 13

From ChEMBL document CHEMBL1144112, “New bromopyrrole alkaloids from the Indopacific sponge Agelas nakamurai” (1999)
